Screening data (PubChem BioAssay)
This is a sample that favours compounds with a hit; in the whole collection about 2.7% have one here.
CHO parental Ca – ATP-evoked calcium signal inhibitors, parental CHO, primary screen, counter-screen for OX1R antagonist project, cell-based, fluorescence, Fluo-8 calcium dye. parental CHO-K1, ATP-induced calcium, Fluo-8 fluorescence. inhibition, % at 5.6 µM. 330,000 compounds, 0.63% hits. AID 463079, 2010;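 active = inhibition above that plate's mean sample inhibition plus 3 SD, cut at about 26% in these data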;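 note: 0% = ATP-challenged DMSO wells and 100% = DMSO wells without ATP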
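Measured by: calcium-sensitive Fluo-8 fluorescence / Test system: CHO parental line / Controls: ATP-challenged DMSO wells low, unchallenged DMSO wells high / Measure: % inhibition / Compound: single nominal dose of 5.6 µM per compound / Replicates: single well per compound, no replicates / Reagent: ATP as calcium-mobilizing challenge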
OXTR potentiate – human OXTR potentiators, primary screen, fluorescence, CHO-OTR cells, Fluo-8 calcium; Oxytocin receptor (Homo sapiens), P30559; Fluo-8 calcium fluorescence, potentiator mode; 0% = oxytocin EC15, 100% = EC100; activation, % at 3 µM; 320,000 compounds, 0.061% hits;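 active = activation above that plate's cutoff, the mean activation of tested compounds plus 3 SD, cut at about 6.6% in these data, passing the limit was not always enough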;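 note: 100% uses oxytocin at 75 nM as the full agonist control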
Target sequence (P30559 whole entry, looked up): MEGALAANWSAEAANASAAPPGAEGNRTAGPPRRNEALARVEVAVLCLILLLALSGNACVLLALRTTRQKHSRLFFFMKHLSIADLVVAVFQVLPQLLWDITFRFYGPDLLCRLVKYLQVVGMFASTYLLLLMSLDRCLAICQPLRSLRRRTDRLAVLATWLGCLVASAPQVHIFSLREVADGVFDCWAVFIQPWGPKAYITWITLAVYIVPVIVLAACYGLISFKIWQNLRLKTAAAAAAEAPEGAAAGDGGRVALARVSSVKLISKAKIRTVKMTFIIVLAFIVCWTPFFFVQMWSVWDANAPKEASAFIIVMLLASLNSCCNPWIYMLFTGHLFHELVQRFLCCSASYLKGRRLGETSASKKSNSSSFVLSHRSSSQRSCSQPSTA
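System: human OTR in CHO cells; Also added: sub-maximal oxytocin, roughly EC15; Timing: compound 6 min at room temperature before oxytocin, 100 s read; Technique: Fluo-8 intracellular calcium fluorescence, ex 470-495, em 515-575 nm; Controls: oxytocin EC15 low and EC100 high; Replication: singlicate.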
OX1R antag-1 – OX1R (HCRTR1) antagonists, primary screen, fluorescence, CHO/OX1R cells, Fluo-8 calcium, orexin A; Orexin/Hypocretin receptor type 1 (Homo sapiens), O43613; Fluo-8 calcium fluorescence; inhibition, % at 5 µM; 330,000 compounds, 0.43% hits; AID 434989, 2010;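 active = inhibition above its plate's threshold, mean inhibition of all tested compounds on the plate plus 3 SD, cut at about 37% in these data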;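 note: 0% = orexin A challenge wells and 100% = SB-334867-A antagonist wells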
OXTR agonist – human OXTR agonists, primary screen, fluorescence, CHO-OTR cells, Fluo-8 calcium | Oxytocin receptor (Homo sapiens), P30559 | Fluo-8 calcium fluorescence; normalized: DMSO 0%, oxytocin 100% | activation, % at 3 µM | 320,000 compounds, 0.32% hits;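 active = activation above the mean of all tested compounds plus 3 SD, cutoff set per screening run, cut at about 20% in these data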;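 note: peak over basal fluorescence ratio from a 100 s FLIPR kinetic read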
OX1R antag-2 – antagonists of human orexin 1 receptor (OX1R). Orexin/Hypocretin receptor type 1 (Homo sapiens), O43613. OX1R-expressing cells, FRET antagonist read-out. inhibition, % at 6.6 µM. 330,000 compounds, 1.8% hits. AID 485270, 2010; in the data active = inhibition mostly above about 38%, no sharp cut-off; inactive = mostly below about 40%;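 note: 0% = agonist challenge alone and 100% = reference antagonist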
V1R ag counter – agonists of human V1a receptor, primary screen, counter-screen for OXTR agonist project, fluorescence, CHO-V1R cells | Vasopressin V1a receptor (Homo sapiens), P37288 | Fluo-8 calcium fluorescence, agonist mode; 0% DMSO, 100% 3 nM vasopressin | activation, % at 3 µM | 320,000 compounds, 0.25% hits | AID 2797, 2010;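 active = activation above the mean activation of all tested compounds plus 3 SD, per screening run, cut at about 20% in these data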;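 note: signal is peak over basal fluorescence ratio across a 100 second FLIPR read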
V1R ag confirm – V1a receptor agonists, calcium signal, confirmation, Fluo-8 calcium fluorescence, CHO-V1R cells | shares compounds with V1R ag counter | agonist | activation, % at 3 µM | 180 compounds, 20% hits;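 active = average activation exceeds primary screen hit cutoff, cut at about 21% in these data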;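 note: peak over basal fluorescence ratio during a 100 s FLIPR read; 0% = DMSO only wells and 100% = 3 nM vasopressin wells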
OXTR ag counter – human OXTR agonists, counter-screen for V1R agonist project, fluorescence, CHO-OTR cells, triplicate | activation, % at 3 µM | shares compounds with V1R ag counter | 180 compounds, 10% hits | Fluo-8 calcium fluorescence;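 active = mean activation over three repeats above the cutoff from the earlier oxytocin receptor agonist screen, cut at about 20% in these data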;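 note: peak over minimum fluorescence ratio within a 100 second FLIPR read; 0% = DMSO only wells and 100% = oxytocin high control wells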
* marks the source's active call; other numbers are inactive results; · = no result shown.

SMILES	CHO parental Ca	OXTR potentiate	OX1R antag-1	OXTR agonist	OX1R antag-2	V1R ag counter	V1R ag confirm	OXTR ag counter
COc1ccccc1CNC(=O)CN1C(=O)N(C)C2(CCCCC2)C1=O	-1.0	-7.7	-18.8	0.0	5.0	0.0	·	·
COc1cc(OC)c(OC)cc1/C=C1\Oc2cc(OS(C)(=O)=O)ccc2C1=O	-4.9	-6.8	-11.2	16.6	15.8	21.2*	15.1	17.3
COc1cccc(N2CCN(c3ccc(S(=O)(=O)N4CCN(C)CC4)cc3[N+](=O)[O-])CC2)c1	-11.8	-7.8	-3.9	15.2	12.9	20.5*	7.3	6.1
Cc1ccccc1SCC(=O)Nc1cc(C(F)(F)F)ccc1N1CCOCC1	-19.6	-16.8	6.2	1.4	38.0	0.8	·	·
Cc1cc(C)c2nc(-c3cccc(Cl)c3)c(C)c(C(=O)N3CCOCC3)c2c1	-9.8	-15.8	-37.9	-1.0	23.7	5.1	·	·
O=C(O)c1ccccc1C1=Nc2ccc(O)cc2Oc2cc(O)ccc21	4.3	-6.6	6.5	17.0	11.7	23.4*	26.8*	19.8*
CSc1nnc(N2C(=O)C(O)=C(C(=O)c3ccco3)C2c2ccc(F)cc2)s1 (stereo unspecified)	32.3	-4.7	37.2	19.4	6.5	32.6*	7.3	6.1
CC(C)(CO)NCC(O)COc1ccc2c(c1)CCC2 (stereo unspecified)	1.8	-6.8	7.6	1.2	23.5	1.0	·	·
COc1cc(C(=O)NNC(=S)NC(=O)c2ccccc2C)cc(OC)c1OC	-0.4	-5.1	21.8	9.3	11.5	29.4*	11.2	8.1
Cc1nn(Cc2c(Cl)cccc2Cl)c(C)c1NC(=O)c1cc(C(C)C)on1	91.4*	-7.2	89.5*	2.7	5.6	27.1*	1.0	14.2
O=C(CCCC(=O)NCC1CCCO1)NCC1CCCO1 (stereo unspecified)	-10.0	-0.1	-7.8	1.3	8.1	20.3*	-0.1	-0.2
CCCCc1cc(=O)oc2cc(OC(C)C(=O)NCC3CCC(C(=O)O)CC3)c(Cl)cc12 (stereo unspecified)	-13.9	2.8	-13.4	0.7	16.5	0.6	·	·
Cc1noc(C(F)(F)F)c1C(=O)NNC(=O)c1cccc(C(F)(F)F)c1	-8.2	-3.5	-6.9	-1.2	6.2	20.4*	0.9	-0.2
CC(=O)NNS(=O)(=O)c1scc(S(=O)(=O)c2ccc(Cl)cc2)c1C	0.5	-4.8	-7.2	1.7	3.1	1.8	·	·
O=C(NNc1cccc([N+](=O)[O-])c1)/C(=C\c1cccnc1)NC(=O)c1ccccc1	-16.3	6.3	-16.5	0.1	23.3	-0.1	·	·
CN(C)S(=O)(=O)c1ccc(Cl)c(C(=O)Nc2ccc(S(=O)(=O)N3CCOCC3)cc2)c1	-4.6	-4.1	-10.8	4.2	3.9	5.3	·	·
CCCCCC(O)(c1ccc(OC)cc1)C(CN1CCOCC1)c1ccccc1 (stereo unspecified)	-30.8	-1.7	-28.7	-1.7	-4.8	23.9*	-0.4	-0.7
O=C(c1ccccc1NS(=O)(=O)c1ccc(F)cc1)N1CCc2ccccc21	-13.0	-5.0	-17.8	-1.5	23.1	24.1*	4.3	-0.4
Nc1nonc1N/N=C\c1ccccc1	4.1	3.8	-8.9	-1.1	12.6	-0.2	·	·
COc1cccc(OCc2cc(C(=O)NC(C)c3cnn(C)c3C)no2)c1 (stereo unspecified)	-24.6	5.2	-11.3	2.1	-0.1	1.4	·	·
O=C1/C(=C/c2ccsc2)N2CCC1CC2	1.6	2.1	-19.4	-1.1	11.9	0.3	·	·
